Source: publication PMC3726261 (Cancer, 2012)

Legend:
[1] = Pharmacokinetics: plasma R-150033 by LC-MS/MS after oral efatutazone; format: in vivo, human; details: 0.10 to 1.15 mg twice daily; single and multiple doses
Summary of the method: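 Adults with advanced solid malignancies took oral doses twice daily in 21-day cycles, in cohorts of 3 to 6 at 0.10–1.15 mg. Plasma was sampled at baseline and 0.5, 1, 2, 3, 4, 6 and 8–10 h after the first dose on day 1 of cycles 1 and 2. Active metabolite R-150033 was measured by validated LC-MS/MS. AUC, Cmax and Tmax were derived; accumulation was AUC0-tau/AUC0–12, and steady state was judged from trough levels.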

[2] = system: recurrent metastatic liposarcoma; details: patients with recurrent metastatic liposarcoma; cited from earlier work
[3] = system: prostate-specific antigen levels; details: small percentage of prostate cancer patients; cited from earlier work

Cc1cc(Oc2ccc3nc(COc4ccc(CC5SC(=O)NC5=O)cc4)n(C)c3c2)cc(C)c1N (stereo not drawn) [R-150033]
Dose proportionality of exposure (AUC and Cmax) [1]: dose proportional

CCc1ccc(CCOc2ccc(CC3SC(=O)NC3=O)cc2)nc1 (stereo not drawn) [pioglitazone]
Disease stabilization [2]: prolonged disease stabilization

CN(CCOc1ccc(CC2SC(=O)NC2=O)cc1)c1ccccn1 (stereo not drawn) [rosiglitazone]
Effect on prostate-specific antigen levels [3]: either decreased or prolonged the stabilization of prostate-specific antigen levels
